Source: PubChem BioAssay (several laboratories)
Only a selection was taken, and hits are over-represented in it overall.
Calb biofilm kill = mixture kills Candida albicans biofilm cells | inhibition, % at 7.6 µM | actives 0.02% (n = 120,000) | C. albicans biofilm persisters + clotrimazole, fluorescence viability; primary screen in compound mixtures of four per well;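 note: compounds exposed to preformed 24 h biofilms for 48 h; 0% = untreated biofilm control and 100% = clotrimazole plus chlorhexidine kill blank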
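Test system: C. albicans biofilms. Buffer or medium: RPMI/MOPS medium, pH 7.0. Timing: 48 h compound exposure at 37 °C. Technique: Alamar Blue fluorescence. Evaluation: percent inhibition of biofilm viability.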
ROMK mod = modulates human ROMK potassium channel activity | AID 1918 | B-score at 10 µM | actives 2% (n = 130,000) | Tet-inducible ROMK, thallium flux fluorescence; actives lie on both sides;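 active = signal ratio slope over the read window, or its plate-corrected B-score, at least 3 SD from the plate mean, either direction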;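 note: B-score of the F/F0 ratio slope over 7 to 12 s after thallium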
Target sequence (P48048 whole entry, looked up): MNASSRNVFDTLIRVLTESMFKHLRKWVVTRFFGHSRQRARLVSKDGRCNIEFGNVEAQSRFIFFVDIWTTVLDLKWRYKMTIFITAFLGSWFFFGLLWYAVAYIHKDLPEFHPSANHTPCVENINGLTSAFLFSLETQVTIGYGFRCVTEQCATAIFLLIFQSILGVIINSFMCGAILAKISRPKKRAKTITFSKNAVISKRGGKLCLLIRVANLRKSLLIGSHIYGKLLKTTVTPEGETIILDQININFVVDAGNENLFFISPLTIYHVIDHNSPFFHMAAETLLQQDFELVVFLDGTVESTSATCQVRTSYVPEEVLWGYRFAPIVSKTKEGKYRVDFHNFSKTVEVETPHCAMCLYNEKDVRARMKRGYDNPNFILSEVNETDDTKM
ROMK hit retest = confirmation of human ROMK potassium channel modulators. actives 54% (n = 3,000). AID 1917. ROMK thallium flux, fluorescence ratio; hits give low values. normalized thallium flux (F/F0 slope) at 10 µM. shares compounds with ROMK mod;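 active = Flux at 10 µM at least 3 SD below or above vehicle control mean in one or both replicates; inconclusive = no clear call, values can overlap the other calls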
An asterisk follows results filed as active; ? = inconclusive; . = no result shown.

SMILES | Calb biofilm kill | ROMK mod | ROMK hit retest
O=S(=O)(CC(CN1CCCCC1)N1CCCCC1)c1ccc2ccccc2c1 (stereo unspecified) | -3.0 | -5.83* | 0.0588*
Cc1cn(-c2ccc(Br)cc2)[nH]c1=O | . | -0.44 | .
CCOC(=O)Nc1nc(-c2ccccc2)c(C(=O)c2ccc(Cl)cc2)s1 | . | 3.16* | 0.0828
Cc1nc(-c2ccccc2)nc2[nH]c(-c3ccccc3)cc(=O)c12 | . | 0.938 | .
CCOC(=O)CNc1nc(Cl)nc(NC(C)(C)C)n1 | 10.2 | -0.0242 | .
Cc1ccc(C(=O)c2ccc(C)cc2)cc1 | 11.3 | -0.122 | .
CC(C)(C)c1ccc(Cn2c(=N)n(CC(O)c3ccco3)c3ccccc32)cc1 (stereo unspecified) | 1.9 | -2.73* | 0.0508*
CCN1C=C(Cc2ccc(OC)cc2)C2=C(C1)C(c1ccc(OC)cc1)C(C#N)=C(N)O2 (stereo unspecified) | . | . | ?
CCc1ccc(/C=C2/C(=O)N(c3ccccc3)C(=S)N2CC(=O)OC)s1 | 4.1 | . | .
Cc1cc(C(=O)COC(=O)c2ccc[nH]c2=O)c(C)n1-c1ccc(F)cc1 | 16.3 | 0.0908 | .
O=S(=O)(Nc1ccc(-c2cn3ccccc3n2)cc1)c1ccccc1 | 22.9 | . | .
O=C(Cc1cccs1)N1CCN=C1SCc1ccccc1F | 8.4 | . | .
O=C(Nc1ccccc1)Nc1ccc(F)c([N+](=O)[O-])c1 | 18.6 | . | ?
COc1cc(NC(=O)C2CCN(S(=O)(=O)c3ccc(Cl)cc3)CC2)ccc1-n1cnnn1 | . | . | 0.0532*
O=C(CC1C(=O)NCCN1Cc1ccoc1)NCCc1ccc(Cl)cc1 (stereo unspecified) | 21.1 | 0.0284 | .
CCCCCc1ccc(OCCOCCn2c[n+](C)c3ccccc32)c(CCCCC)c1 | -9.2 | . | 0.0456*
OC(CN1CCN(c2ccccc2)CC1)Cn1c2ccccc2c2ccccc21 (stereo unspecified) | . | 0.0838 | .
Oc1nc(-c2ccc(Cl)cc2)n2ccncc12 | 10.1 | 0.217 | .
O=C1C=C(O)C(n2cncn2)C(c2ccc(F)cc2)C1 (stereo unspecified) | -2.2 | -0.208 | .
O=[N+]([O-])c1cccc(/C=C/c2nc3ccc([N+](=O)[O-])cc3[nH]2)c1 | . | -5.21* | 0.0419*
COc1ccc2c3c(cccc13)NN=C2C | . | 0.584 | .
COC(=O)c1cc(NC(=O)c2cccc(C(F)(F)F)c2)c(=O)oc1C | 10.6 | 0.488 | .
CN1CCN(C(=O)c2cnn(-c3ccccc3)c2NC(=O)c2ccccc2)CC1 | 24.6 | 1.29 | .
O=C(CSc1nnc(Cc2cccs2)n1Cc1ccco1)Nc1ccc(Cl)cc1Cl | . | -2.86 | .
CCC(C(=O)Nc1nccs1)(C(F)(F)F)C(F)(F)F | . | -0.0508 | ?
SMILES | Calb biofilm kill | ROMK mod | ROMK hit retest
CCOC(=O)CN(C(=O)CNC(=O)c1cccs1)C(C(=O)NC1CCCC1)c1cccnc1 (stereo unspecified) | . | -0.215 | .
CC(C)NC(=S)N1CCN(Cc2ccc3c(c2)OCO3)CC1 | -2.4 | 0.715 | .
CCOc1ccc(N2CC(=O)N/C2=N\c2nc(C)cc(C)n2)cc1 | . | . | 0.0769
Cn1cc([N+](=O)[O-])c(C(=O)N/N=C/c2ccc([N+](=O)[O-])cc2)n1 | 18.4 | . | .
CCOC(=O)c1ccc[n+](C(C)C(=O)c2ccc(-c3ccccc3)cc2)c1 (stereo unspecified) | 14.3 | -0.543 | .
CCOc1ccccc1Nc1nnc(C)c(=O)[nH]1 | . | 0.0752 | .
CCCn1c(=S)[nH]c2ccccc2c1=O | 24.1 | 1.7 | .
COC(=O)CSc1nc(C)cc(C)c1C#N | 11.4 | 0.577 | .
Cc1ccc(CNC(=O)CCCCn2c(=O)[nH]c3ccsc3c2=O)cc1 | 4.4 | 0.933 | .
O=C(O)C1Cc2ccccc2CN1C(=O)COc1ccc(Cl)cc1 (stereo unspecified) | 6.7 | 0.0141 | .
Cc1ccc(OCCCC(=O)NC(C)c2ccccc2)cc1 (stereo unspecified) | . | 3.22* | 0.0924
O=C(NCc1cccnc1)/C(=C/c1ccc(-c2cccc(Cl)c2)o1)S(=O)(=O)c1ccccc1 | . | -5.31* | 0.0512*
N#C/C(=C/c1ccc(N2CCCCC2)o1)C(=O)Nc1ccc(Cl)cc1 | . | . | 0.0482*
COC(=O)c1ccc(CS(=O)(=O)c2ccccc2C)o1 | . | 1.02 | .
Cc1nc2ccccc2nc1OCc1ccccc1 | 6.8 | . | .
O=C(NCCNc1ccc([N+](=O)[O-])cc1C(F)(F)F)c1ccc(F)cc1 | 7.8 | . | .
Cc1nc2cc(NCc3nc4ccccc4n3Cc3ccccc3)ccc2n1C | . | -5.2* | 0.0607*
CC(C)C12CCC(C(=O)O)C(C1)C(=O)O2 (stereo unspecified) | . | 0.401 | .
C/C(=N/OCC(=O)Nc1ccccc1)c1cccs1 | . | -0.381 | .
N#C/C(=C/c1ccc(CNC(=O)C(=O)Nc2cc(Cl)cc(Cl)c2)o1)C(=O)NCc1cccnc1 | 12.8 | . | .
O=C(NCc1ccco1)c1ccc(F)c(S(=O)(=O)N2CCCCC2)c1 | 2.7 | 0.248 | .
COc1ccc(NC(=O)C2CCCN(c3cc(C)nc4ncnn34)C2)cc1 (stereo unspecified) | 11.9 | -0.235 | .
O=S(=O)(NCc1ccccn1)c1ccccc1 | . | 1.04 | .
O=C(c1ccccc1Br)N1CCC(c2nc3ccccc3s2)CC1 | 16.4 | 0.61 | .
CCCCN(Cc1ccccc1)C(=O)CCN1C(=O)C2C3C=CC(C3)C2C1=O (stereo unspecified) | 8.3 | 0.492 | .
SMILES | Calb biofilm kill | ROMK mod | ROMK hit retest
Oc1c(C=NCc2ccc(F)cc2)[nH]c2ccc(Br)c(Cl)c12 | . | -5.18* | 0.0474*
COCCOC(=O)C1=C(C)OC(N)=C(C#N)C1c1ccc2c(c1)OCO2 (stereo unspecified) | . | -1.08 | .
COc1ccc(S(=O)(=O)N2C3CCC2CC(NC(=O)C2CC2)C3)cc1 (stereo unspecified) | . | 0.208 | .
O=C(Nc1ccc(Cl)cc1)Nc1nnc(-c2ccncc2)s1 | 11.5 | . | .
c1coc(CNc2ncnc3c2oc2ccccc23)c1 | . | -3.54* | 0.0614*
O=C(Nc1ccc(OC(F)F)c(Cl)c1)c1ccccn1 | 10.8 | -0.0772 | .
CC(C)(O)C#Cc1ccc(C(=O)N2CCN(c3ccc([N+](=O)[O-])cc3)CC2)cc1 | 7.5 | . | .
NCCCNc1ccc([N+](=O)[O-])cc1C(F)(F)F | 25.3 | -8.31* | 0.0657*
O=C1c2cccc3c(N4CCCCC4)ccc(c23)C(=O)N1c1ccc(O)cc1 | 11.6 | -3.11* | 0.0506*
Cc1ccnc(N/C=C(/NC(=O)c2ccccc2)C(=O)N/N=C\c2ccc(F)cc2)n1 | . | 1.75 | .
CCOc1ccccc1C(=O)NCC(=O)OCC(=O)NCCc1ccc(S(N)(=O)=O)cc1 | . | -2.78* | 0.0848
N#Cc1c(OCC(=O)c2ccccc2)nc2c(c1-c1ccco1)CCc1ccccc1-2 | 10.1 | 0.498 | .
O=c1cc(-c2ccc(O)cc2)oc2ccc(O)cc12 | 9.5 | 2.47* | 0.0782
Cc1c(Br)c(C(=O)NCc2cc3cc(Cl)ccc3[nH]2)nn1C | 10.5 | -0.68 | .
Cc1ccc(-c2nnn(CC(=O)NCCc3ccc4c(c3)OCO4)n2)cc1 | 19.6 | -0.33 | .
COc1ccccc1C1NC=C([N+](=O)[O-])C=C1[N+](=O)[O-] (stereo unspecified) | 16.3 | . | 0.0513*
Cc1nc2c(C(=O)N3CCN(C)CC3)cnn2c(C)c1Cc1ccc(Cl)cc1 | . | -0.108 | .
COc1ccc(C(=O)N/C(=C/c2cccc3ccccc23)C(=O)NCCc2c[nH]c3ccccc23)cc1OC | 18.8 | -0.97 | .
CC1(C)CCc2cc(-c3ccn(S(=O)(=O)c4ccccc4Cl)n3)ccc2O1 | 18.3 | . | .
COCCNC(=O)C(=O)N/N=C(\C)CC(=O)Nc1ccc2c(c1)OCO2 | -9.3 | 0.412 | .
COC(=O)c1ccc(S(=O)(=O)N2CCN(C(c3ccccc3)c3ccccc3)CC2)n1C | 13.7 | -2.61 | .
O=S(=O)(NC1CCCC1)c1ccc(S(=O)(=O)N(Cc2cccs2)CC2CCCO2)cc1 (stereo unspecified) | . | -3.13* | 0.0732
